Assay results: publication PMC7357868 (ACS chemical biology, 2019)

Legend:
[1] = target: T1, hRev1 (Homo sapiens, UniProt Q9UBZ9); test: Gel-based primer extension assay; type: biochemical; settings: 10 μM IAG-10, 10 nM hRev1
T1 sequence (Q9UBZ9 330-833): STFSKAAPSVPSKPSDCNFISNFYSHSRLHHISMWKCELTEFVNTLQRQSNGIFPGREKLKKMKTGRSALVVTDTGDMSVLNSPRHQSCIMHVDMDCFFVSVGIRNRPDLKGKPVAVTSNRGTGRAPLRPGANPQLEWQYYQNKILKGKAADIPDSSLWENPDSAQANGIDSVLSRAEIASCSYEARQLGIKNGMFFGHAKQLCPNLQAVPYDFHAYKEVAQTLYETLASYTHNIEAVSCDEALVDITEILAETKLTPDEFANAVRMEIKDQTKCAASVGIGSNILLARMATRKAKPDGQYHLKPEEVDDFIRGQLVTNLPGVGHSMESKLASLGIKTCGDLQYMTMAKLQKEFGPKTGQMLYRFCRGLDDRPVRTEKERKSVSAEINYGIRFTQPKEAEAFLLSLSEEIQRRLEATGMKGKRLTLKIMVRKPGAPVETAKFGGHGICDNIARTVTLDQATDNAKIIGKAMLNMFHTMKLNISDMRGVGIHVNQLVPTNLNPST

[2] = tested on: hpol κ-deficient HAP-1 cells; test: supF mutagenesis assay; type: cell-based, human; settings: 1 μM IAG-10, 24 h
In short: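 HAP-1 cells at ~80% confluency (IMDM, 10% FBS) lipofected for 24 h with pSP189 supF plasmid (10 μg per 10 cm dish), ±1 μM test compound. Plasmid was unmodified or pretreated with 100 mM MMS (HEPES pH 7.5, RT, 1 h). Recovered plasmid DpnI-digested, electroporated into E. coli MBM7070, plated on ampicillin/IPTG/X-gal. Mutation frequency = white/(blue + white); ≥10 000 colonies per condition; biological triplicate, mean ±SD.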

Cl.[H]/N=C(\N)NN=Cc1cn(C(=O)c2cccc3ccccc23)c2ccc(Cl)cc12 [IAG-10, (E)-2-((1-(1-naphthoyl)-5-chloro-1H-indol-3-yl)-methylene)hydrazine-1-carboximidamide hydrochloride]
polymerase activity in presence of compound [1]: only hpol κ was inhibited | mutation frequency, control or MMS-damaged DNA [2]: did not alter the mutation frequency
